Here are results for 1 molecule from ChEMBL document CHEMBL5678806, “NMS-P937, an orally available, specific small-molecule polo-like kinase 1 inhibitor with antitumor activity in solid and hematologic malignancies” (Mol Cancer Ther, 2012).

Structures are written as SMILES. pIC50: −log10 of the molar value. Activity calls are given as the source filed them. The rule behind the calls is not given here.

For data set [1], the system named is AU565. Kind of data set: Antiproliferative activity against human AU565 cells assessed as inhibition of cell growth incubated for 72 hrs by cell-titer glo assay. Conditions: AU565, 72 h. Format: functional, cell-based. In short, it runs like this: (§1)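 Cells seeded 10,000–30,000/cm² (adherent) or 100,000/mL (suspension) in medium with 10% fetal calf serum; after 24 h treated in duplicate with serial dilutions for 72 h. Viable cells read by CellTiter-Glo luminescence; IC50 from sigmoidal fit; at least two independent experiments.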

The target in data set [2] is Glycogen synthase kinase-3 beta (Homo sapiens, UniProt P49841). Nature of the data set: Inhibition of GSK3beta (unknown origin) in presence of [gamma-33P]ATP.
Data set [3] has as its system Caco-2. Kind of data set: Antiproliferative activity against human Caco-2 cells assessed as inhibition of cell growth incubated for 72 hrs by cell-titer glo assay. The note with it: Caco-2, 72 h. It counts as functional, cell-based. In short, it runs like this:
as §1

The target of data set [4] is Serine/threonine-protein kinase ULK3 (Homo sapiens) (UniProt Q6PHR2). Kind of data set: Inhibition of N-terminal 6His-tagged recombinant human full-length ULK3 expressed in baculovirus infected Sf21 cells assessed as residual activity at 0.1 uM relative to control.
Sequence of Serine/threonine-protein kinase ULK3 (Homo sapiens) (Q6PHR2 whole entry): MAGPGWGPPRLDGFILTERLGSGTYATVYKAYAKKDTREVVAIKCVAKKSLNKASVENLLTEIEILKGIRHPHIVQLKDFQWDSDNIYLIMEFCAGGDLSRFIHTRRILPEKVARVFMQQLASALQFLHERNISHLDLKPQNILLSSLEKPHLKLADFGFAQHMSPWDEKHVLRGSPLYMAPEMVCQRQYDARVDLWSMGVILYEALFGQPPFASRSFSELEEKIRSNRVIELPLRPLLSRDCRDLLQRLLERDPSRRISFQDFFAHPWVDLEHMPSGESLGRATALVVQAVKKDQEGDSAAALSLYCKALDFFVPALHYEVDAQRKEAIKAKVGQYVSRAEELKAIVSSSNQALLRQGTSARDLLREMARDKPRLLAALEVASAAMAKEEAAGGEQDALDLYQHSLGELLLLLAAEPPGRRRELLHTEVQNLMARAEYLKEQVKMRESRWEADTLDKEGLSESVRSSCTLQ
Data set [5] is described as follows: Antiproliferative activity against human GM03798 cells assessed as inhibition of cell growth incubated for 72 hrs by cell-titer glo assay. Format: functional, cell-based. Conditions: GM03798, 72 h. In short, it runs like this: as §1
Data set [6] deals with A2780. Nature of the data set: Induction of mitosis in human A2780 cells xenografted in nu/nu mouse assessed as decreased NPM phosphorylation on Thr199 at 60 mg/kg, po administered for 12 to 24 hrs by immunohistochemistry analysis. Conditions: time lower […], time upper 24.0 hrs. It counts as functional, organism-based. Background: Xenograft models place foreign cells or tissue in a host animal.

The target of data set [7] is MAP kinase-activated protein kinase 2 (Homo sapiens, UniProt P49137). Kind of data set: Inhibition of MAPKAPK2 (unknown origin) in presence of [gamma-33P]ATP.
Sequence of MAP kinase-activated protein kinase 2 (P49137 whole entry): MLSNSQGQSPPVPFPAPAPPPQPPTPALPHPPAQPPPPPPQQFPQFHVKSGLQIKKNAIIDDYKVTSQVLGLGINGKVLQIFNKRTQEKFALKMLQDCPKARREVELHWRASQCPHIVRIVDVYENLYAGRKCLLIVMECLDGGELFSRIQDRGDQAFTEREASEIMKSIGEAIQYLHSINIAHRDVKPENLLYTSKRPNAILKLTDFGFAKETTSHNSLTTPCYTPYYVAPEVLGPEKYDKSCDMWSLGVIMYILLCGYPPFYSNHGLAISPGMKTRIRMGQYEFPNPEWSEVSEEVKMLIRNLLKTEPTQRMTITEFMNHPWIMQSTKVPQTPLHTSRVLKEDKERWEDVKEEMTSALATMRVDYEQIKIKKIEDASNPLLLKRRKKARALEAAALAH
Data set [8] has as its system COLO-678. Kind of data set: Antiproliferative activity against human COLO-678 cells assessed as inhibition of cell growth incubated for 72 hrs by cell-titer glo assay. Format: functional, cell-based. The note with it: COLO-678, 72 h. In short, it runs like this:
as §1

Data set [9] concerns the target CDC7/DBF4 (Cell division cycle 7-related protein kinase/Activator of S phase kinase) (Homo sapiens, UniProt O00311). Nature of the data set: Inhibition of CDC7/DBF4 (unknown origin) in presence of [gamma-33P]ATP. It counts as protein-complex assay.
The target in data set [10] is Serine/threonine-protein kinase PAK 4 (Homo sapiens, UniProt O96013). Nature of the data set: Inhibition of PAK4 (unknown origin) in presence of [gamma-33P]ATP.
Sequence of Serine/threonine-protein kinase PAK 4 (O96013 whole entry): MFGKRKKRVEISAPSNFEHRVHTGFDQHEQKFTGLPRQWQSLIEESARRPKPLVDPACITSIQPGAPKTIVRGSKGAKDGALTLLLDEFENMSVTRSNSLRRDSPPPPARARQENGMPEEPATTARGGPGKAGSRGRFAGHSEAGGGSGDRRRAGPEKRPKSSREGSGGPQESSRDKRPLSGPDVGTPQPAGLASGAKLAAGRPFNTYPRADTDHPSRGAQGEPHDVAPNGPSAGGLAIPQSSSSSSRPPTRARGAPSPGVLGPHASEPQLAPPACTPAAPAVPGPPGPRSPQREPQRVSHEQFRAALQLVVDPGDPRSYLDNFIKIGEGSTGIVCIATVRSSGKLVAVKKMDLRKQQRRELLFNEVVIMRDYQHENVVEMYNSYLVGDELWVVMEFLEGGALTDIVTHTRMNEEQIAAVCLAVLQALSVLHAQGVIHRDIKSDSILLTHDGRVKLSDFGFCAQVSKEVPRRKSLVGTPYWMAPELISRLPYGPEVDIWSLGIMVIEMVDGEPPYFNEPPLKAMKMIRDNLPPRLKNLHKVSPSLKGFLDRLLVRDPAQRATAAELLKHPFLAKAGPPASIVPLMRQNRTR
Data set [11] can be described thus: AUC in male cynomolgus monkey at 5 mg/kg, iv by LC-MS analysis. It counts as ADME, organism-based, Macaca fascicularis. The note with it: in vivo.
Data set [12] addresses Rho-associated protein kinase 1 (Homo sapiens) (UniProt Q13464). Kind of data set: Inhibition of N-terminal His6-tagged recombinant human ROCK-I (17 to 535 residues) expressed in baculovirus infected Sf21 cells assessed as residual activity at 0.1 uM relative to control.
In data set [13] the test system is Platelet-derived growth factor receptor alpha (Homo sapiens), P16234 [D842V]. Kind of data set: Inhibition of N-terminal His6-tagged recombinant human PDGFRalpha (550 to end residues) D842V mutant expressed in baculovirus infected Sf21 cells assessed as residual activity at 0.1 uM relative to control.
For data set [14], the target named is Death-associated protein kinase 3 (Homo sapiens) (UniProt O43293). Nature of the data set: Inhibition of N-terminal GST tagged recombinant human ZIPK (1 to 290 residues) expressed in E. coli assessed as residual activity at 1 uM relative to control.
Sequence of Death-associated protein kinase 3 (Homo sapiens) (O43293 whole entry, looked up, the tested form may be a part): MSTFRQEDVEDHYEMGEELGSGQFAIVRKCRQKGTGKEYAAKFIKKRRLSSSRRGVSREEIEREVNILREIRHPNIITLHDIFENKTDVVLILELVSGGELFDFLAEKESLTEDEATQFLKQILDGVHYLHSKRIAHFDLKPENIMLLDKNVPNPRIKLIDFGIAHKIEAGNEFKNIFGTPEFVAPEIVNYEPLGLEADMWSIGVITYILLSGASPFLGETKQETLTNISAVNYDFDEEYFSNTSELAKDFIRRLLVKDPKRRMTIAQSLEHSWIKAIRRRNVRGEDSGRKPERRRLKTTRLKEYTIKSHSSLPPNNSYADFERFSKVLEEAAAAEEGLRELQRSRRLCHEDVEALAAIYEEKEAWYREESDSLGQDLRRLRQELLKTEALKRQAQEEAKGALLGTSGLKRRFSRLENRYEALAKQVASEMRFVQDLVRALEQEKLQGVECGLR
For data set [15], the system named is DU-4475. Nature of the data set: Antiproliferative activity against human DU-4475 cells assessed as inhibition of cell growth incubated for 72 hrs by cell-titer glo assay. Format: functional, cell-based. The note with it: DU-4475, 72 h. In short, it runs like this:
as §1

For data set [16], the target named is Tyrosine-protein kinase receptor TYRO3 (Homo sapiens) (UniProt Q06418). Nature of the data set: Inhibition of N-terminal His6-tagged recombinant human Rse (451 to end residues) expressed in baculovirus infected Sf21 cells assessed as residual activity at 0.1 uM relative to control.
Sequence of Tyrosine-protein kinase receptor TYRO3 (Homo sapiens) (Q06418 whole entry): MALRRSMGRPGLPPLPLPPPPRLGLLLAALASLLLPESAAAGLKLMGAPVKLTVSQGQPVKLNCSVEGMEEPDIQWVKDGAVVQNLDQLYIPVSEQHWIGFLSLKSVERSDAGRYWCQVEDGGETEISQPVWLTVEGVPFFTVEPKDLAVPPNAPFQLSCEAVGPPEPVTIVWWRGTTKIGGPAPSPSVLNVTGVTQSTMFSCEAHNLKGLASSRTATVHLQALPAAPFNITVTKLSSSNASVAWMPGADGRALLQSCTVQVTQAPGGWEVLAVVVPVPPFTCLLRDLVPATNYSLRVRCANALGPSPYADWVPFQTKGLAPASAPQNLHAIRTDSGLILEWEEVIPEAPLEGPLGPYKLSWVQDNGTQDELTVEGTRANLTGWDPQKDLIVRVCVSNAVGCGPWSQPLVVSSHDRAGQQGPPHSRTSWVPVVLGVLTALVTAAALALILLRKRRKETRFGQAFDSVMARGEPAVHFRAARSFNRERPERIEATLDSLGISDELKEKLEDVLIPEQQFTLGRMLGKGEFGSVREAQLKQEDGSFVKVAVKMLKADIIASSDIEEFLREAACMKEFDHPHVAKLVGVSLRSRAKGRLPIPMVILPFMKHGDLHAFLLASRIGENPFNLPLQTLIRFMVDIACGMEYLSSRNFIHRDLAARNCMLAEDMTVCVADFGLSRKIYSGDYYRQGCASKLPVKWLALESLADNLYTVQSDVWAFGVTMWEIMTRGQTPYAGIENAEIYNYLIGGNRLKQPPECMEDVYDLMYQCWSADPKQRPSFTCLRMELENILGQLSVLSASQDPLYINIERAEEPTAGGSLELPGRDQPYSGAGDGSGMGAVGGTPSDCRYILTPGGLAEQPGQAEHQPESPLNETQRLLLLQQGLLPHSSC
In data set [17] the test system is RERF-LC-AI. Kind of data set: Antiproliferative activity against human RERF-LC-AI cells assessed as inhibition of cell growth incubated for 72 hrs by cell-titer glo assay. Format: functional, cell-based. In short, it runs like this: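 Cells from ATCC or ECACC, kept in supplier-recommended medium with 1% penicillin-streptomycin at 37°C, 5% CO₂. Seeded at 10,000–30,000/cm² (adherent) or 100,000/mL (nonadherent) in medium with 10% fetal calf serum. Dosed after 24 h in duplicate with serial dilutions. Viable cells read by CellTiter-Glo 72 h later. IC50 from sigmoidal fit. At least two independent experiments.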

Data set [18] addresses Dual specificity mitogen-activated protein kinase kinase 7 (Homo sapiens) (UniProt O14733). Kind of data set: Inhibition of N-terminal GST-tagged recombinant human MKK7beta (2 to end residues) expressed in E. coli assessed as residual activity at 0.1 uM relative to control.
In data set [19] the test system is 1A9. Kind of data set: Antiproliferative activity against human 1A9 cells assessed as inhibition of cell growth incubated for 72 hrs by cell-titer glo assay. Conditions: 1A9, 72 h. Format: functional, cell-based. In outline: as §1
Data set [20] has as its target Serine/threonine-protein kinase NIM1 (Homo sapiens, UniProt Q8IY84). Kind of data set: Inhibition of NIM1 (unknown origin) in presence of [gamma-33P]ATP.
The target in data set [21] is G protein-coupled receptor kinase 6 (Homo sapiens) (UniProt P43250). Kind of data set: Inhibition of N-terminal 6His-tagged recombinant full-length human GRK6 expressed in baculovirus infected Sf21 cells assessed as residual activity at 1 uM relative to control.
Sequence of G protein-coupled receptor kinase 6 (Homo sapiens) (P43250 whole entry, looked up): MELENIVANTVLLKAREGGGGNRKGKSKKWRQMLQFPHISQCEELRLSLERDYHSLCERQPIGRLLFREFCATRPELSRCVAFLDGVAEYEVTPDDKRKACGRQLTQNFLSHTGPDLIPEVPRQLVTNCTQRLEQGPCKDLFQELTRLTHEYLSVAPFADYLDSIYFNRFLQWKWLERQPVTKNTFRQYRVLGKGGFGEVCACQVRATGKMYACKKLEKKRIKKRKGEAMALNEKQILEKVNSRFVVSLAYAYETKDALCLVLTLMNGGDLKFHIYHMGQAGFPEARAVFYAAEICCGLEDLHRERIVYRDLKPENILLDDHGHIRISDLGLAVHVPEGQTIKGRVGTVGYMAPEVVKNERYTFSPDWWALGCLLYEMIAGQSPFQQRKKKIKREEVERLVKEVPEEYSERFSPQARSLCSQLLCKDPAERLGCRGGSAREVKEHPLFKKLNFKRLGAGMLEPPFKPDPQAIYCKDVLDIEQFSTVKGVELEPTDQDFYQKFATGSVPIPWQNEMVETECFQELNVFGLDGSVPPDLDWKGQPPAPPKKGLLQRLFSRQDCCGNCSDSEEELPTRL
Data set [22] concerns DU-145. Nature of the data set: Antiproliferative activity against human DU-145 cells assessed as inhibition of cell growth incubated for 72 hrs by cell-titer glo assay. Format: functional, cell-based. The note with it: DU-145, 72 h. In short, it runs like this: as §1
Data set [23] concerns the target Non-receptor tyrosine-protein kinase TYK2 (Homo sapiens, UniProt P29597). Kind of data set: Inhibition of TYK2 (unknown origin) in presence of [gamma-33P]ATP.
For data set [24], the system named is U2OS. Kind of data set: Induction of cell death in human U2OS cells assessed as reduced cell number at 1 uM by time lapse microscopy analysis. It counts as functional, cell-based. Conditions: time lower […], time upper 48.0 hrs, TDE = time-dependent effect.

Usually pIC50 stands for the IC50 on a negative log10 scale, so that one unit is a factor of ten. By AUC is commonly meant the area under the concentration-time curve, a measure of exposure.

Sequence of Non-receptor tyrosine-protein kinase TYK2 (P29597 whole entry): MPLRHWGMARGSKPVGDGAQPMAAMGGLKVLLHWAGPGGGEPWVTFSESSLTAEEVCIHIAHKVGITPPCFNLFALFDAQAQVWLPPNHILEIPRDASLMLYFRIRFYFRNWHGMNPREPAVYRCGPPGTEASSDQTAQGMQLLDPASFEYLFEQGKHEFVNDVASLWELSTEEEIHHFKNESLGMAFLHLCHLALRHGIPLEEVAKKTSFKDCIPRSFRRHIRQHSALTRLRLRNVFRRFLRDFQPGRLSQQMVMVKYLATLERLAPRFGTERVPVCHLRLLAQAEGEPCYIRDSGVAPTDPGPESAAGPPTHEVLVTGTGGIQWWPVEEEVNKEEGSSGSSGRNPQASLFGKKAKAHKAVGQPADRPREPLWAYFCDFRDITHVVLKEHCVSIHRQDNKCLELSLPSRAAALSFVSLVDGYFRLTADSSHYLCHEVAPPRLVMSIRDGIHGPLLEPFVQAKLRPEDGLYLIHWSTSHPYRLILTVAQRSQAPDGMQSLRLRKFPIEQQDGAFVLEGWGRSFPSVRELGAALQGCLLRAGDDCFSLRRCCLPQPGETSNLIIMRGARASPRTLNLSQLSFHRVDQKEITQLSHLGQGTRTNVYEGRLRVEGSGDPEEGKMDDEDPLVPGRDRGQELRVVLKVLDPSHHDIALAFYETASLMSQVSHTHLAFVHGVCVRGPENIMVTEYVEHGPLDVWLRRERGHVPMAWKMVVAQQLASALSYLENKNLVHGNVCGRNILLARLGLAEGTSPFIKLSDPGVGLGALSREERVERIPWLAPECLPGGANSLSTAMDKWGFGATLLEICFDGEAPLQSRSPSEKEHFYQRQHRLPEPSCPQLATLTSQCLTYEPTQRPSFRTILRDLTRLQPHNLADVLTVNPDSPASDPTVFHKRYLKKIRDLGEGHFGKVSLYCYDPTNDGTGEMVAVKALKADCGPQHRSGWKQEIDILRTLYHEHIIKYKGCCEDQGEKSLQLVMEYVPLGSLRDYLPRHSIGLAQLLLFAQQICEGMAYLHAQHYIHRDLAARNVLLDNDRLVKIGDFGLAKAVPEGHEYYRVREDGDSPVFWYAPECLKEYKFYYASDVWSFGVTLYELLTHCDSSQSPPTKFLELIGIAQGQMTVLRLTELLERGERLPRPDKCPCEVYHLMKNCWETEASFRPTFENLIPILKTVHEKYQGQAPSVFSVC
Sequence of Dual specificity mitogen-activated protein kinase kinase 7 (Homo sapiens) (O14733 whole entry): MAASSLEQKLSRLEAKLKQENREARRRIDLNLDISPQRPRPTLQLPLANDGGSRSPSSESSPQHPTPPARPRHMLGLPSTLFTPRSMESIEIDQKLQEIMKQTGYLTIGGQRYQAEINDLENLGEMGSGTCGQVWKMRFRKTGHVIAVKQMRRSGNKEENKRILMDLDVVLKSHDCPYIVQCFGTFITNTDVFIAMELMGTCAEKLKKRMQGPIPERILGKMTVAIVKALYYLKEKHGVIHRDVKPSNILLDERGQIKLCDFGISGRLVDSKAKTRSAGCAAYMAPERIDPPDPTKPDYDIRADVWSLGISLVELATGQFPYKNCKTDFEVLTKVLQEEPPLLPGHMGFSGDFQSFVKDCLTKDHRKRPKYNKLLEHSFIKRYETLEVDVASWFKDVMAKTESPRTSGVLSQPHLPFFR

For the molecule `CN1CCN(c2ccc(OC(F)(F)F)c(Nc3ncc4c(n3)-c3c(c(C(N)=O)nn3CCO)CC4)c2)CC1` [ONVANSERTIB], the pIC50 in data set [1] was 7.96; in data set [2] it was less than 5.00; in data set [3], 5.32; in [5], 7.26; in data set [7] it was less than 5.00; in [8], 6.45. The pIC50 in data set [9] is less than 5.00; in data set [10], less than 5.00; in data set [15] it was 7.33; in data set [17] it was 7.05; in data set [19], 7.21; in data set [20], less than 5.00. Also, the pIC50 in [22] is 6.60; in data set [23], less than 5.00. Also, the Activity in [4] is 139%; in data set [12], 145%; in data set [13], 122%; in [14], 87%; in [16], 137%; in [18], 85%. Besides, the Activity was 93% in data set [21] and “Tde” in data set [24]. Further, in data set [6], the outcome was Active. For the same molecule, the AUC in data set [11] is 14.1 µM·h.
